What was measured:
[1] = target: T1, Adenosine receptor A3 (Homo sapiens, UniProt P0DMS8); assay: Displacement of [3H]PSB11 from recombinant human adenosine A3 receptor expressed in CHO cells; type: cell-based
T1 sequence (P0DMS8 whole entry): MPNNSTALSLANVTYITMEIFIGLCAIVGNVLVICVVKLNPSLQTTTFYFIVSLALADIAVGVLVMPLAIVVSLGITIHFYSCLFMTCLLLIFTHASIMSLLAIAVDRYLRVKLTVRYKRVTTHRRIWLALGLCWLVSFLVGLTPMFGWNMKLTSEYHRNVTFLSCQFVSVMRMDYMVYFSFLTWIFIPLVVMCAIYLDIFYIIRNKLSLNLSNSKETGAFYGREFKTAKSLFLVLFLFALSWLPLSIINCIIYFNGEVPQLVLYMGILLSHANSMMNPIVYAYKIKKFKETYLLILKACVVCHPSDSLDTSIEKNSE

[2] = target: T2, Amine oxidase [flavin-containing] A (Homo sapiens, UniProt P21397); assay: Inhibition of recombinant human MAOA expressed in baculovirus infected BTI insect cells using p-tyramine as substrate preincubated for 30 mins followed by substrate addition and measured over 45 mins by horseradish peroxidase-Amplex Red-coupled fluorometric assay
T2 sequence (P21397 whole entry): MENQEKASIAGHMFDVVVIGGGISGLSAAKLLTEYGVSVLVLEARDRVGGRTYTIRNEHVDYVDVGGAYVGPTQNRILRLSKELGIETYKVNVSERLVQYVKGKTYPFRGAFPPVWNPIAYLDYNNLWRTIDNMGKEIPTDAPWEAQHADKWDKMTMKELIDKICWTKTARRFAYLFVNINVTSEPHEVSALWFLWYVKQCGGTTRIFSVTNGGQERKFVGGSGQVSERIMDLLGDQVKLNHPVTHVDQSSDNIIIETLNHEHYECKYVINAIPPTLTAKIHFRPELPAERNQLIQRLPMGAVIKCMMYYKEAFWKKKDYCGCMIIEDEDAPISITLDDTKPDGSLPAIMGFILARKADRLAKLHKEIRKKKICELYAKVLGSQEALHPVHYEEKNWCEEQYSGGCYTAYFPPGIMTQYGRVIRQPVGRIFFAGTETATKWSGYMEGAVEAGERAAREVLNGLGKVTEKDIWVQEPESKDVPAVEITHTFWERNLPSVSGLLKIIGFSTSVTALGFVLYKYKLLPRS
Summary of the method: (§1)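 Human recombinant MAO-A or MAO-B enzyme. Activity detected fluorometrically with the Amplex Red monoamine oxidase assay.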

[3] = target: T3, Adenosine receptor A1 (Homo sapiens) (UniProt P30542); assay: Displacement of [3H]CCPA from recombinant human adenosine A1 receptor expressed in CHO cells at 1 uM relative to control; type: cell-based
T3 sequence (whole entry): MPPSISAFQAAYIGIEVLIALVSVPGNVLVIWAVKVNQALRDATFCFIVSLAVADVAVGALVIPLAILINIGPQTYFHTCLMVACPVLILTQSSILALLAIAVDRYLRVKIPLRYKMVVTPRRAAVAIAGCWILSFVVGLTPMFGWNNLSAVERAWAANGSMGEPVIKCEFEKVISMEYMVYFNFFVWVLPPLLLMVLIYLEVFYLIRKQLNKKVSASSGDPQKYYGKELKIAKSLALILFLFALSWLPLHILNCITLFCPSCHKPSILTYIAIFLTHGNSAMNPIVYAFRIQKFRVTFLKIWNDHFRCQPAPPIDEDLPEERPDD
Summary of the method: (§2)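 Purchased membranes of CHO cells expressing human A1 ([3H]CCPA) or human A3 ([3H]PSB-11). A single high compound concentration is screened first; for potent compounds, full inhibition curves spanning 3 orders of magnitude. At least three independent experiments.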

[4] = target: T4, Adenosine receptor A2b (Homo sapiens) (UniProt P29275); assay: Displacement of [3H]PSB603 from recombinant human adenosine A2b receptor expressed in HEK293 cells at 1 uM relative to control; type: cell-based
T4 sequence (whole entry): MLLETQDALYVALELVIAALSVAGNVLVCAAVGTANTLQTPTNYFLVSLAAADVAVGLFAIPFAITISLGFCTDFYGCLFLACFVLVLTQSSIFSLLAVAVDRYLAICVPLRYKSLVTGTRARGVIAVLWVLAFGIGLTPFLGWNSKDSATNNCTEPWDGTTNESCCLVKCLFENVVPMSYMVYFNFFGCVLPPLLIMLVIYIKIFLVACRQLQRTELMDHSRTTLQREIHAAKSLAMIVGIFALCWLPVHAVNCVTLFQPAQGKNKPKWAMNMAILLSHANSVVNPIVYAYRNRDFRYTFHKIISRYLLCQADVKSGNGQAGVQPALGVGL
Summary of the method: (§3)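 Purchased membranes of HEK cells expressing human A2A ([3H]MSX-2) or human A2B ([3H]PSB-603). A single high compound concentration is screened first; for potent compounds, full inhibition curves spanning 3 orders of magnitude. At least three independent experiments.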

[5] = target: T5, Amine oxidase [flavin-containing] B (Homo sapiens, UniProt P27338); assay: Inhibition of recombinant human MAOB expressed in baculovirus infected BTI insect cells using p-tyramine as substrate preincubated for 30 mins followed by substrate addition and measured over 45 mins by horseradish peroxidase-Amplex Red-coupled fluorometric assay; summary of the method: as §1
T5 sequence (P27338 whole entry): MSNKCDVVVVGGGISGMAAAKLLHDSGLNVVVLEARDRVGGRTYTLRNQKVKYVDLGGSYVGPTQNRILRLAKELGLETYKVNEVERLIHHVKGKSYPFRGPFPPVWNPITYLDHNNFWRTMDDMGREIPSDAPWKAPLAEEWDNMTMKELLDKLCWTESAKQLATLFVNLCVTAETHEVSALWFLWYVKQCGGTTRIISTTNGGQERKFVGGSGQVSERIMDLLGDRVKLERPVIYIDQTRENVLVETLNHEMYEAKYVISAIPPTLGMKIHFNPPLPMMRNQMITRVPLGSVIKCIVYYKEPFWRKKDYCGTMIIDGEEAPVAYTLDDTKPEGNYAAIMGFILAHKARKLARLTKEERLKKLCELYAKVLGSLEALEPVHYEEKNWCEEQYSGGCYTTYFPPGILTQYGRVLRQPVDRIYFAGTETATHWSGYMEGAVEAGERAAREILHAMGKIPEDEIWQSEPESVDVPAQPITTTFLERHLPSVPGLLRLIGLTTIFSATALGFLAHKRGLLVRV

[6] = target: T6, Adenosine receptor A2a (Homo sapiens, UniProt P29274); assay: Displacement of [3H]MSX2 from recombinant human adenosine A2a receptor expressed in HEK293 cells at 1 uM relative to control; type: cell-based; summary of the method: as §3
T6 sequence (P29274 whole entry): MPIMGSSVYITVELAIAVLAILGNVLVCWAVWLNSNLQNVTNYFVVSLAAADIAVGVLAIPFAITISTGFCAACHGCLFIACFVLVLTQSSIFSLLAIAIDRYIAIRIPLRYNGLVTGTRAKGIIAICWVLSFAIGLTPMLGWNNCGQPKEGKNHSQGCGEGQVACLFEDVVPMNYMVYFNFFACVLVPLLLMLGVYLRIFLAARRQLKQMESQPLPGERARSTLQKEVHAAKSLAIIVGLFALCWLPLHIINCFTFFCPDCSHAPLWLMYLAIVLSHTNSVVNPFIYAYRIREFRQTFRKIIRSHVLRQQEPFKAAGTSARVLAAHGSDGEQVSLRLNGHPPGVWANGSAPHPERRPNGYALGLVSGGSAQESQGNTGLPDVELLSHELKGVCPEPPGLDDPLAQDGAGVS

[7] = target: T7, Adenosine receptor A3 (Homo sapiens) (UniProt P0DMS8); assay: Displacement of [3H]PSB11 from recombinant human adenosine A3 receptor expressed in CHO cells at 1 uM relative to control; type: cell-based; summary of the method: as §2
T7 sequence (whole entry): T1 sequence (P0DMS8 whole entry)

[8] = target: T6, Adenosine receptor A2a; assay: Displacement of [3H]MSX2 from recombinant human adenosine A2a receptor expressed in HEK293 cells; type: cell-based
[9] = target: T8, Adenosine receptor A1 (Homo sapiens, UniProt P30542); assay: Displacement of [3H]CCPA from recombinant human adenosine A1 receptor expressed in CHO cells; type: cell-based
T8 sequence (P30542 whole entry): T3 sequence (whole entry)

[10] = target: T2, Amine oxidase [flavin-containing] A; assay: Inhibition of recombinant human MAOA expressed in baculovirus infected BTI insect cells at 1 to 100 uM using p-tyramine as substrate preincubated for 30 mins followed by substrate addition and measured over 45 mins by horseradish peroxidase-Amplex Red-coupled fluorometric assay relative to control; conditions: 0.75 h; summary of the method: as §1
[11] = target: T9, Adenosine receptor A2b (Homo sapiens, UniProt P29275); assay: Displacement of [3H]PSB603 from recombinant human adenosine A2b receptor expressed in HEK293 cells; type: cell-based
T9 sequence (P29275 whole entry): T4 sequence (whole entry)

[12] = target: T5, Amine oxidase [flavin-containing] B; assay: Inhibition of recombinant human MAOB expressed in baculovirus infected BTI insect cells at 1 to 100 uM using p-tyramine as substrate preincubated for 30 mins followed by substrate addition and measured over 45 mins by horseradish peroxidase-Amplex Red-coupled fluorometric assay relative to control; conditions: 0.75 h; summary of the method: as §1
[13] = target: T10, Adenosine receptor A1 (Rattus norvegicus, UniProt P25099); assay: Displacement of [3H]CCPA from adenosine A1 receptor in rat brain cortical membranes; type: cell membranes
T10 sequence (P25099 whole entry): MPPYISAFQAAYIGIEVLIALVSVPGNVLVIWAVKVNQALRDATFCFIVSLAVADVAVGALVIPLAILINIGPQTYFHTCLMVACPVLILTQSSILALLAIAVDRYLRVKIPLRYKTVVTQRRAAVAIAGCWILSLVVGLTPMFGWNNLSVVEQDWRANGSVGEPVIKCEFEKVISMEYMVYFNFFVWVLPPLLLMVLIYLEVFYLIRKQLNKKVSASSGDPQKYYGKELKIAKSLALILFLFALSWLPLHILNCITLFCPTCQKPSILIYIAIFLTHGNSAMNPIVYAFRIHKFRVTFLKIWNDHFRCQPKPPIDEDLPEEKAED

[14] = Antioxidant activity assessed as increase in total ferric ion reducing activity at 1000 uM using FeCl3.6H2O and TPTZ incubated for 10 mins under dark condition by FRAP assay relative to control; type: functional; set-up: scale not given: the % may be the effect or the level left
Summary of the method: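 FRAP reagent made by mixing 10 parts 300 mM acetate buffer pH 3.6, 1 part 10 mM TPTZ in 40 mM HCl and 1 part 20 mM FeCl3·6H2O. Reagent mixed with compound solution, 10 min at room temperature in the dark. Ferrous-TPTZ complex read at 593 nm. Result is absorbance increase versus solvent sample. FeSO4·7H2O standard curve, 37.5–1200 μM.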

Ki [1] | IC50 [2] | inhibition [3] | inhibition [4] | IC50 [5] | inhibition [6] | inhibition [7] | Ki [8] | Ki [9] | inhibition (INH) [10] | Ki [11] | inhibition (INH) [12] | Ki [13] | SMILES | Activity [14]
> 1 µM | > 1 µM | 1% | 22% | 0.515 µM | 29% | 11% | > 1 µM | > 1 µM | -2% | > 1 µM |  |  | Cn1c(=O)c2c(nc3n2CCN3Cc2ccc(Cl)c(Cl)c2)n(C)c1=O | 
> 1 µM | > 1 µM | 23% | 21% | > 1 µM | 42% | 30% | > 1 µM | > 1 µM | 16% | > 1 µM | 42% |  | Cn1c(=O)c2c(nc3n2CCN3Cc2ccc(Cl)cc2)n(C)c1=O | 
> 1 µM | > 1 µM |  | 30% | > 1 µM |  | 22% | 0.369 µM | 0.396 µM | 11% | > 1 µM | 39% |  | Cn1c(=O)c2c(nc3n2CCN3Cc2cccc(Br)c2)n(C)c1=O | 
> 1 µM | > 1 µM | 10% | 41% | 0.343 µM |  | 15% | 0.881 µM | > 1 µM | 4% | > 1 µM |  |  | Cn1c(=O)c2c(nc3n2CCCCN3Cc2ccccc2Cl)n(C)c1=O | 
> 1 µM |  |  |  | > 1 µM |  |  | > 1 µM |  |  | > 1 µM | 4% | > 1 µM | Cn1c(=O)c2c(nc3n2CCCN3CCc2ccncc2)n(C)c1=O | 
> 1 µM |  |  |  | > 1 µM |  |  | > 1 µM |  |  | > 1 µM | 24% | > 1 µM | Cn1c(=O)c2c(nc3n2CCCN3Cc2cc(F)c(F)c(F)c2)n(C)c1=O | 
> 1 µM |  |  |  | > 1 µM |  |  | 3.04 µM |  |  | > 1 µM | 1% | > 1 µM | Cn1c(=O)c2c(nc3n2CCCN3CCc2cccnc2)n(C)c1=O | 
> 1 µM | > 1 µM | 6% | 2% | 0.177 µM | 30% | 1% | > 1 µM | > 1 µM | 6% | > 1 µM |  |  | Cn1c(=O)c2c(nc3n2CCN3Cc2ccc(F)c(Br)c2)n(C)c1=O | 
> 1 µM |  |  |  | > 1 µM |  |  | 2.02 µM |  |  | > 1 µM | 20% | 2.65 µM | Cn1c(=O)c2c(nc3n2CCCN3Cc2cccs2)n(C)c1=O | 
> 1 µM | > 1 µM | 30% | 3% | 111 µM |  | 15% | 0.784 µM | > 1 µM | 7% | > 1 µM |  |  | COc1ccccc1CN1CCn2c1nc1c2c(=O)n(C)c(=O)n1C | 
> 1 µM | > 1 µM | 11% | 40% | > 1 µM |  | 11% | 1.08 µM | > 1 µM | 14% | > 1 µM | 39% |  | Cn1c(=O)c2c(nc3n2CCCCN3Cc2ccccc2F)n(C)c1=O | 
 |  |  |  |  |  |  |  |  |  |  |  |  | O=C1O[C@H]([C@@H](O)CO)C(O)=C1O | 100%
> 1 µM | > 1 µM | 16% | 5% | 0.282 µM |  | 31% | 1.58 µM | > 1 µM | -2% | > 1 µM |  |  | Cn1c(=O)c2c(nc3n2CCCCN3Cc2ccc(Cl)cc2Cl)n(C)c1=O | 
> 1 µM |  |  |  | > 1 µM |  |  | 1.02 µM |  |  | > 1 µM | 40% | 1.41 µM | Cc1ccccc1CN1CCCn2c1nc1c2c(=O)n(C)c(=O)n1C | 
> 1 µM | > 1 µM | 24% | 21% | 0.991 µM |  | 37% | 0.887 µM | > 1 µM | 13% | > 1 µM |  |  | Cn1c(=O)c2c(nc3n2CCN3Cc2ccccc2Br)n(C)c1=O | 
